Series [1] is described as follows: Inhibition of peroxynitrite-induced cell death in Sprague-Dawley rat primary mixed cortical cells at 10 uM after 24 hrs by trypan blue absorbance assay. Type of series: functional. The method, boiled down:
(§1)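 Mixed cortical cultures from E15 rat embryos were exposed for 24 h to H2O2, peroxynitrite or doxorubicin (200 μM), with nitrone (10 μM) added at the same time. Cell death was measured by trypan blue absorbance at 590 nm and expressed as % inhibition. Mean ± SEM, N = 10; ANOVA with Bonferroni t test against vehicle.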

For series [2], the system named is Rotifers. Description: Protection against doxorubicin-induced toxicity in Rotifers assessed as viability at 10 uM after 24 hrs. Type of series: functional, Rotifera. The method, boiled down: (§2)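 Individually housed Philodina rotifers were exposed for 24 h to H2O2 or doxorubicin (200 μM), with nitrone (10 μM) added at the same time. Read-out was % viable animals. Vehicle controls came from the same stock culture and were run in parallel. Mean ± SEM, N = 10; ANOVA with Bonferroni t test.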

Series [3] deals with Rotifers. Description: Inhibition of water soluble peroxide formation in Rotifers cultures. It counts as functional, organism-based. The conditions noted are these: Rotifera; TDE = time-dependent effect.
Series [4] in a line: Inhibition of hydrogen peroxide-induced cell death in Sprague-Dawley rat primary mixed cortical cells at 10 uM after 24 hrs by trypan blue absorbance assay. It counts as functional. The method, boiled down:
as §1

In series [5] the test system is Rotifers. Kind of series: Protection against hydrogen peroxide-induced toxicity in Rotifers assessed as viability at 10 uM after 24 hrs. It counts as functional, Rotifera. The method, boiled down: as §2
For series [6], the species on record is Rattus norvegicus. Description: Induction of Electron transport protein complex 1 in Sprague-Dawley rat cortical mitochondria assessed as reduction of ferric cyanide at 10 uM after 30 mins in presence of dopamine. The method, boiled down:
(§3)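 Submitochondrial particles from rat cortical mitochondria were preincubated 30 min with nitrone (10 μM), dopamine, or both. Ferricyanide reduction was then followed from the 440 minus 490 nm difference in the presence of antimycin A and azide at 37.5 C, as a read-out of iron-sulfur cluster N2 activity. Activity is given as nmol/mg protein/min, mean ± SEM, N = 10.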

For series [7], the species on record is Rattus norvegicus. Kind of series: Inhibition of rotenone-induced electron leakage in Sprague-Dawley rat forebrain mitochondria assessed as NBT reduction at 0.8 uM after 30 mins. Type of series: functional. The method, boiled down: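 Forebrain mitochondria from 3-month-old rats, in Tris-KCl phosphate medium at pH 7.4, respired on 6 mM glutamate and 6 mM malate at 37.5 C with nitrone for 30 min. NBT reduction was run with 3 μM rotenone and 3 mM azide, and the formazan was then extracted and measured. Mean ± SEM of at least four independent preparations.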

The species named for series [8] is Rattus norvegicus. Kind of series: Induction of Electron transport protein complex 1 in Sprague-Dawley rat cortical mitochondria assessed as reduction of ferric cyanide at 10 uM after 30 mins. The method, boiled down:
as §3

The species named for series [9] is Rattus norvegicus. Description: Induction of Electron transport protein complex 1 in Sprague-Dawley rat cortical mitochondria assessed as reduction of ferric cyanide at 10 uM after 30 mins in presence of EPBNAH.
For series [10], the species on record is Rattus norvegicus. Description: Inhibition of water soluble peroxide formation in Sprague-Dawley rat forebrain mitochondria at 0.8 uM after 30 mins by FOX assay. It counts as functional. The method, boiled down:
(§4)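 Rat forebrain mitochondria respired on 6 mM glutamate/malate with nitrone at 37.5 C for 30 min, then were put on ice and homogenized in H2SO4. The supernatant was mixed with FeSO4, xylenol orange and sorbitol at 0.07 M H2SO4, held 30 min at 25 C in the dark, and read at 570 nm. Mean ± SEM of at least four independent preparations.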

The nature of series [11]: Solubility in water. Type of series: physicochemical.
Series [12] is filed under the species Rattus norvegicus. Kind of series: Inhibition of water soluble peroxide formation in Sprague-Dawley rat forebrain mitochondria at 0.4 uM after 30 mins by FOX assay. Type of series: functional. The method, boiled down:
as §4

Series [13] in a line: Inhibition of doxorubicin-induced cell death in Sprague-Dawley rat primary mixed cortical cells at 10 uM after 24 hrs by trypan blue absorbance assay. It counts as functional. The method, boiled down: as §1
The nature of series [14]: Lipophilicity, log K in methanol-water mixture by HPLC. Type of series: physicochemical. The method, boiled down:
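Nitrones in methanol (1.0 mg/mL) were run by reverse-phase C18 HPLC, eluted with MeOH/water from 9:1 to 7:3 v/v at 0.8 mL/min. Retention values were extrapolated to 100% aqueous to give log k'W.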

Series [15] is described as follows: Antioxidant activity assessed as ABTS radical scavenging activity assessed as burstlike formation of intensely green colored ABTS radical measured for 30 mins. Type of series: functional. The method, boiled down: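 Fenton-initiated ABTS cation radical formation: water, ABTS (1 mM stock), FeSO4 (0.5 mM stock), test compound (1 mM stock in DMSO), reaction started with H2O2 (10 mM stock). Absorbance read at 420 nm every minute over 30 min. Controls got DMSO vehicle, 10% final. Scavenging is seen as suppression of time-dependent radical formation.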

Series [16] is filed under the species Rattus norvegicus. Kind of series: Restoration of FCCP-induced decrease of mitochondrial membrane potential in Sprague-Dawley rat forebrain mitochondria at 0.8 uM treated 15 mins before FCCP challenge measured after 30 mins by rhodamine 123 fluorescence assay. It counts as functional. The method, boiled down:
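Rat forebrain mitochondria respired on 6 mM glutamate/malate at 37.5 C with nitrone. FCCP (0.2 μM) was added at 15 min to partly collapse the potential, and rhodamine 123 fluorescence quenching was recorded directly at 30 min. Potential was calculated by the Scaduto and Grotyohann method. Mean ± SEM of at least four preparations.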

The nature of series [17]: Antioxidant activity assessed as reduction of ABTS radical measured for 30 mins. It counts as functional. The method, boiled down:
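ABTS cation radical at 105 μM final, test compound at 0.5 mM final, DMSO vehicle at 2.5% final in controls. The reaction is started by adding the nitrone, and loss of radical is followed at 420 nm every minute for 30 min. Results are reduced ABTS•+ per 30 min as mean ± SEM, N = 10, compared with vehicle by ANOVA with Bonferroni t test.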

A short description of series [18]: Critical micellar concentration of the compound. It counts as physicochemical. The method, boiled down: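 Nitrone solutions in ultrapure water were measured at 25 C by the Wilhelmy plate method with a tensiometer. The cmc was taken as the breakpoint of the plot of surface tension against log concentration.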

The values below come from ChEMBL document CHEMBL1177726, “Amphiphilic amide nitrones: a new class of protective agents acting as modifiers of mitochondrial metabolism” (J Med Chem, 2010).

Structures are written as SMILES. Values after ≈ are worked out from the molar mass of the structure shown. Active and inactive are the calls of the source. The calls are words filed in the database; no cut-off is given here.

The inhibition is the drop in the measured response relative to a control, in per cent. By solubility is commonly meant the concentration that dissolves in the medium under given conditions.

Consider `CCCCCCCC(=O)NCC(C)(C)/[N+]([O-])=C/c1ccc(CNC(=O)[C@H](O)[C@H](O)[C@H](O[C@@H]2O[C@H](CO)[C@H](O)[C@H](O)[C@H]2O)[C@@H](O)CO)cc1`, for which the inhibition at 10 µM was 61% in series [1], 81% in series [4] and 82% in [13]. The Activity in the series with Rotifers [2] came to 85.8%; with Rotifers [5], 83%; in the series listed under Rattus norvegicus [6], 79 nmol/mg/min; in the series filed under Rattus norvegicus [8], 116 nmol/mg/min; in the series filed under Rattus norvegicus [9] it was 19 nmol/mg/min. Further, the inhibition entry was “tde” with Rotifers [3], 20% in the series filed under Rattus norvegicus [10] and 10% in the series listed under Rattus norvegicus [12]. The inhibition result in the series listed under Rattus norvegicus [7] was “Active”. Moreover, the solubility in series [11] came to 515 mg/mL (≈ 749 mM).

With `CCCCCCCC(=O)NCc1ccc(/C=[N+](\[O-])C(C)(C)CNC(=O)[C@H](O)[C@H](O)[C@H](O[C@@H]2O[C@H](CO)[C@H](O)[C@H](O)[C@H]2O)[C@@H](O)CO)cc1`, the logKw in series [14] amounted to 2.86. Also, the inhibition at 10 µM was found to be 90.1% in series [1], 93% in [4] and 93% in series [13]. The Activity in series [15] worked out at 96.8 nmol; with Rotifers [2], 96.5%; in the series with Rotifers [5], 87.6%; in the series filed under Rattus norvegicus [6], 110 nmol/mg/min; in series [17], 49.1 nmol; in the series listed under Rattus norvegicus [8], 124 nmol/mg/min. Besides, in the series filed under Rattus norvegicus [9], the Activity was found to be 31 nmol/mg/min. For the same molecule, the outcome in the series filed under Rattus norvegicus [16] was Active. Besides, the inhibition result with Rotifers [3] is “tde”; in the series filed under Rattus norvegicus [10], 80%. Besides, the inhibition entry in the series filed under Rattus norvegicus [7] is “Active”. The same molecule gave a solubility in [11] of 530 mg/mL (≈ 771 mM).

With `CC(C)(CNC(=O)CCC(F)(F)C(F)(F)C(F)(F)C(F)(F)C(F)(F)C(F)(F)F)/[N+]([O-])=C/c1ccc(CNC(=O)[C@H](O)[C@H](O)[C@H](O[C@@H]2O[C@H](CO)[C@H](O)[C@H](O)[C@H]2O)[C@@H](O)CO)cc1`, the inhibition at 10 µM in series [1] came out at 40.1%; in series [4], 63.4%; in [13], 34.9%. The CMC in [18] is recorded as 0.213 mM. The Activity with Rotifers [2] amounted to 30.6%; in the series on Rotifers [5], 40.6%.

In the case of `CC(C)(C)/[N+]([O-])=C/c1ccccc1`, the logKw in [14] turned out to be 1.62. The inhibition at 10 µM in [1] worked out at 20.6%; in series [4] it was 25%; in series [13], 24.2%. Moreover, the Activity came out at 18.7% in the series on Rotifers [2]; 25.6% in the series on Rotifers [5]; 60 nmol/mg/min in the series filed under Rattus norvegicus [6]; 107 nmol/mg/min in the series filed under Rattus norvegicus [8]; 13 nmol/mg/min in the series filed under Rattus norvegicus [9].

Regarding `CC(C)(CNC(=O)[C@H](O)[C@H](O)[C@H](O[C@@H]1O[C@H](CO)[C@H](O)[C@H](O)[C@H]1O)[C@@H](O)CO)/[N+]([O-])=C/c1ccc(CNC(=O)CCC(F)(F)C(F)(F)C(F)(F)C(F)(F)C(F)(F)C(F)(F)F)cc1`, the logKw in [14] is 4.71. Further, the inhibition at 10 µM came to 30.3% in series [1], 42.6% in series [4] and 32.8% in [13]. Further, the Activity stood at 90.7 nmol in [15], 46.7% in the series with Rotifers [2], 30.1% in the series with Rotifers [5] and 42.6 nmol in series [17]. Besides, the CMC in series [18] was found to be 0.18 mM. The same molecule registered a solubility in series [11] of 270 mg/mL (≈ 289 mM).
